Measured values as given in ChEMBL document CHEMBL4138248, “Discovery of naphtho[1,2-d]oxazole derivatives as potential anti-HCV agents through inducing heme oxygenase-1 expression” (Eur J Med Chem, 2018).

How the values were obtained:
Hepatitis C virus [1] = assay: Antiviral activity against HCV infected in human Ava5 cells assessed as inhibition of viral RNA replication after 3 days by RT-qPCR method; assay type: functional, organism-based, Hepacivirus hominis; conditions: Ava5, 72 h
Procedure, shortened: (§1)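 Ava5 cells (Huh-7 hepatoma cells carrying an HCV replicon, grown in DMEM/10% FBS with 1 mg·mL⁻¹ G418) were treated for 3 days with a range of concentrations. HCV RNA was measured by RT-qPCR and normalized to cellular gapdh mRNA. Values are mean ± SD of three independent experiments, each in triplicate.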

Hepatitis C virus [2] = assay: Antiviral activity against HCV infected in human Ava5 cells assessed as inhibition of viral RNA replication at 5 uM after 3 days by RT-qPCR method relative to control; assay type: functional, Hepacivirus hominis; conditions: Ava5, 72 h
Procedure, shortened: (§2)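 Ava5 replicon cells were exposed to 5 or 20 μM for 3 days, starting from 10 mM DMSO stocks diluted in medium. HCV RNA was quantified by RT-qPCR against gapdh and expressed as % inhibition relative to untreated control. Ribavirin was the reference drug. Mean ± SD of three independent experiments.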

[3] = Selectivity index, ratio of CC50 for human Ava5 cells to IC50 for HCV; assay type: toxicity; conditions: read-out: Ratio CC50/IC50
Procedure, shortened: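 SI = CC50/IC50. CC50 comes from 72 h XTT in […] Ava5 cells. IC50 is the concentration giving 50% inhibition of HCV, measured by RT-qPCR after 3 days in Ava5 cells.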

[4] = Cytotoxicity against human Ava5 cells assessed as decrease in cell viability after 72 hrs by XTT assay; assay type: cell-based
Procedure, shortened: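 XTT assay on […] Ava5 cells at 5×10^3 per well with serial dilutions for 72 h at 37 °C in 5% CO₂. CC50 is the concentration giving 50% growth inhibition.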

[5] = Cytotoxicity against human Ava5 cells assessed as cell viability at 200 uM after 72 hrs by XTT assay relative to control; assay type: cell-based; conditions: read-out: Activity
Procedure, shortened: (§3)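 XTT viability assay run alongside the antiviral assays. Ava5 cells were plated at 5×10^3 per well and exposed to 20 or 200 μM for 72 h at 37 °C in humidified 5% CO₂. Viability is expressed as % of untreated cells.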

[6] = Cytotoxicity against human Ava5 cells assessed as cell viability at 20 uM after 72 hrs by XTT assay relative to control; assay type: cell-based; conditions: read-out: Activity; procedure, shortened: as §3
Hepatitis C virus [7] = assay: Antiviral activity against HCV infected in human Ava5 cells assessed as inhibition of viral RNA replication at 20 uM after 3 days by RT-qPCR method relative to control; assay type: functional, Hepacivirus hominis; conditions: Ava5, 72 h; procedure, shortened: as §2
Hepatitis C virus [8] = assay: Antiviral activity against HCV Con1 infected in human Ava5 cells assessed as inhibition of viral RNA replication after 3 days by RT-qPCR method; assay type: functional, organism-based, Hepacivirus hominis; conditions: isolate Con1, Ava5, 72 h; procedure, shortened: as §1
Hepatitis C virus [9] = assay: Antiviral activity against HCV infected in human Huh7 cells assessed as inhibition of viral RNA replication after 3 days by RT-qPCR method; assay type: functional, organism-based, Hepacivirus hominis; conditions: Huh-7, 72 h

Row | SMILES | IC50 (Hepatitis C virus [1]) | inhibition at 5 µM (Hepatitis C virus [2]) | selectivity ratio [3] | CC50 at 72 h [4] | viability at 72 h, 200 µM [5] | viability at 72 h, 20 µM [6] | inhibition at 20 µM (Hepatitis C virus [7]) | EC50 (Hepatitis C virus [8]) | EC50 (Hepatitis C virus [9])
1 | NC(=O)c1ncn([C@@H]2O[C@H](CO)[C@@H](O)[C@H]2O)n1 [RIBAVIRIN] | 13.2 µM | 31.2% | 8.08 | 106 µM | 26.8% | 71.4% | 65.7% | – | –
2 | Cc1ccc2nc(Nc3ccc([N+](=O)[O-])cc3)sc2c1 | – | – | – | – | – | – | – | 8 µM | –
3 | CN(c1ccc(Cl)cc1)c1cc2oc(-c3ccc(Cl)cc3)nc2c2ccccc12 | – | 1.1% | – | – | 30.2% | 86.4% | 2.56% | – | –
4 | COc1ccc(-c2nc3c(cc(Nc4ccc(Cl)cc4)c4ccccc43)o2)cc1 | – | 4.5% | – | – | 23.4% | 83.7% | 8.5% | – | –
5 | COc1cc(NCc2cc3ccccc3oc2=O)cc(OC)c1OC | – | – | – | – | – | – | – | – | 12 µM
6 | COc1ccc(Nc2cc3oc(-c4ccc(Cl)cc4)nc3c3ccccc23)cc1 | – | 3.2% | – | – | 98.2% | 103% | 35.6% | – | –
7 | Clc1ccc(-c2nc3c(cc(Nc4ccccc4)c4ccccc43)o2)cc1 | – | 2.5% | – | – | 62.4% | 99.9% | 3.33% | – | –
8 | COc1ccc(-c2nc3c(cc(Nc4ccccc4)c4ccccc43)o2)cc1 | – | 3.7% | – | – | 68.5% | 86.3% | 5.31% | – | –
9 | COc1ccc(-c2nc3c(cc(N(C)c4ccccc4)c4ccccc43)o2)cc1 | – | 2.5% | – | – | 54% | 69.2% | 3.21% | – | –
10 | Clc1ccc(Nc2cc3oc(-c4ccccc4)nc3c3ccccc23)cc1 | – | 1.2% | – | – | 93% | 107% | 3.53% | – | –
11 | CN(c1ccc(Cl)cc1)c1cc2oc(-c3ccco3)nc2c2ccccc12 | – | 2.7% | – | – | 26.5% | 73% | 3.12% | – | –
12 | COc1ccc(-c2nc3c(cc(N(C)c4ccc(Cl)cc4)c4ccccc43)o2)cc1 | – | 2.5% | – | – | 93% | 107% | 6.5% | – | –
13 | Clc1ccc(Nc2cc3oc(-c4ccco4)nc3c3ccccc23)cc1 | – | 3.2% | – | – | 28.9% | 83.5% | 4.51% | – | –
